Laboratory results from ChEMBL document CHEMBL2163218, “Design, synthesis, and biological and structural evaluations of novel HIV-1 protease inhibitors to combat drug resistance” (J Med Chem, 2012).

Tests used:
[1] = system: Human immunodeficiency virus 1; experiment: Antiviral activity against multidrug resistant HIV1 MDR1 containing protease M46I, I54V, V82A and L90M mutant infected in HEK293 cells assessed as reduction in viral replication incubated for 48 hrs by luciferase reporter based assay; assay type: functional, organism-based; conditions: Human immunodeficiency virus 1, MDR1, HEK293, 48 h
[2] = system: Human immunodeficiency virus 1; experiment: Antiviral activity against multidrug resistant HIV1 MDRC4 infected in HEK293 cells assessed as reduction in viral replication incubated for 48 hrs by luciferase reporter based assay; assay type: functional, organism-based; conditions: Human immunodeficiency virus 1, MDRC4, HEK293, 48 h
[3] = system: Human immunodeficiency virus 1; experiment: Antiviral activity against wild type HIV1 clade C isolated form HIV1 patient infected in HEK293 cells assessed as reduction in viral replication incubated for 48 hrs by luciferase reporter based assay; assay type: functional, organism-based; conditions: Human immunodeficiency virus 1, clade C, HEK293, 48 h
[4] = system: Human immunodeficiency virus 1; experiment: Antiviral activity against wild type HIV1 clade B isolated form HIV1 patient infected in HEK293 cells assessed as reduction in viral replication incubated for 48 hrs by luciferase reporter based assay; assay type: functional, organism-based; conditions: Human immunodeficiency virus 1, clade B, HEK293, 48 h
[5] = system: Human immunodeficiency virus 1; experiment: Antiviral activity against wild type HIV1 clade A isolated form HIV1 patient infected in HEK293 cells assessed as reduction in viral replication incubated for 48 hrs by luciferase reporter based assay; assay type: functional, organism-based; conditions: Human immunodeficiency virus 1, clade A, HEK293, 48 h
[6] = system: Human immunodeficiency virus 1; experiment: Antiviral activity against wild type HIV1 infected in HEK293 cells assessed as reduction in viral replication incubated for 48 hrs by luciferase reporter based assay; assay type: functional, organism-based; conditions: Human immunodeficiency virus 1, HEK293, 48 h
Protease = Protease (Human immunodeficiency virus 1, UniProt Q9YQ12); experiment: Inhibition of wild type HIV1 protease by FRET assay
Sequence of Protease (Q9YQ12 whole entry): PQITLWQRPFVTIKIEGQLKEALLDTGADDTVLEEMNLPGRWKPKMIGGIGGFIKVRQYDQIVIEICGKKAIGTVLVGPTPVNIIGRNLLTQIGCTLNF
Method in brief: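 Recombinant HIV-1 protease Q7K, desalted into 20 mM sodium acetate pH 5, apparent concentration ~50 nM (UV 280 nm). Inhibitors in DMSO, 12 concentrations, added with protease to buffer pH 4.7 (0.1 M NaOAc, 1 M NaCl, 1 mM EDTA, 1 mM DTT, 2% DMSO, 1 mg/mL BSA). Cleavage started by injecting EDANS/DABCYL peptide substrate. Ki from initial velocities fitted to the Morrison equation.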

[7] = molecular target: Human immunodeficiency virus type 1 protease (Human immunodeficiency virus 1, UniProt Q72874, A71V/G73S/I84V/L10I/L63P/L90M); experiment: Inhibition of HIV1 protease L10I, L63P, A71V, G73S, I84V, L90M mutant by FRET assay
[8] = molecular target: Human immunodeficiency virus type 1 protease (Human immunodeficiency virus 1, UniProt Q72874, G48V/I54V/L10I/L63P/V82A); experiment: Inhibition of HIV1 protease L10I, G48V, I54V, L63P and V82A mutant by FRET assay
[9] = molecular target: Human immunodeficiency virus type 1 protease (Human immunodeficiency virus 1, UniProt Q72874, A71V/I50V); experiment: Inhibition of HIV1 protease I50V, A71V mutant by FRET assay

CC(C)CN(C[C@@H](O)[C@H](Cc1ccccc1)NC(=O)O[C@H]1CCOC1)S(=O)(=O)c1ccc(N)cc1
EC50 [1]: 15.6 nM
EC50 [2]: 17.5 nM
EC50 [3]: 3.7 nM
EC50 [4]: 1.8 nM
EC50 [5]: 2.6 nM
EC50 [6]: 3 nM

CC(C)CN(C[C@@H](O)[C@H](Cc1ccccc1)NC(=O)O[C@H]1CO[C@H]2OCC[C@H]21)S(=O)(=O)c1ccc(N)cc1
EC50 [1]: 0.23 nM
EC50 [3]: 0.18 nM
EC50 [4]: 0.15 nM
EC50 [5]: 0.3 nM
EC50 [6]: 0.25 nM

CCCCCN(C[C@@H](O)[C@H](Cc1ccccc1)NC(=O)OCCN1CCNC1=O)S(=O)(=O)c1ccc(OC)cc1
Ki (Protease): 0.398 nM

CCCCCN(C[C@@H](O)[C@H](Cc1ccccc1)NC(=O)OCCN1CCOC1=O)S(=O)(=O)c1ccc(OC)cc1
Ki (Protease): 0.008 nM
EC50 [1]: 300 nM
EC50 [2]: 265 nM
EC50 [3]: 158 nM
EC50 [4]: 52.4 nM
EC50 [5]: 126 nM
EC50 [6]: 77.1 nM

CCCCCN(C[C@@H](O)[C@H](Cc1ccccc1)NC(=O)O[C@@H]1CCOC1=O)S(=O)(=O)c1ccc(OC)cc1
Ki (Protease): 65.9 nM

CCCCCN(C[C@@H](O)[C@H](Cc1ccccc1)NC(=O)OC[C@@H]1CCC(=O)N1)S(=O)(=O)c1ccc(OC)cc1
Ki (Protease): 0.624 nM

CCCCCN(C[C@@H](O)[C@H](Cc1ccccc1)NC(=O)O[C@H](C)CC(=O)OC)S(=O)(=O)c1ccc2ncsc2c1
Ki [7]: 45.9 nM
Ki [8]: 180 nM
Ki (Protease): 11.4 nM
Ki [9]: 120 nM

CCCCCN(C[C@@H](O)[C@H](Cc1ccccc1)NC(=O)OCCNC(=O)C(F)(F)F)S(=O)(=O)c1ccc2ncsc2c1
Ki (Protease): 19.7 nM

CCCCCN(C[C@@H](O)[C@H](Cc1ccccc1)NC(=O)OCCNC(=O)C(Cl)Cl)S(=O)(=O)c1ccc2ncsc2c1
EC50 [1]: 254 nM
EC50 [2]: 285 nM
EC50 [3]: 67 nM
EC50 [4]: 30.3 nM
EC50 [5]: 79.2 nM
EC50 [6]: 38.3 nM

CCCCCN(C[C@@H](O)[C@H](Cc1ccccc1)NC(=O)O[C@H](C)CCC(C)=O)S(=O)(=O)c1ccc2ncsc2c1
Ki (Protease): 3.38 nM

CCCCCN(C[C@@H](O)[C@H](Cc1ccccc1)NC(=O)OCCNC(=O)OC(C)(C)C)S(=O)(=O)c1ccc2ncsc2c1
Ki (Protease): 1.29 nM

CCCCCN(C[C@@H](O)[C@H](Cc1ccccc1)NC(=O)OC[C@@H](C)C(=O)OC)S(=O)(=O)c1ccc2ncsc2c1
Ki (Protease): 3.34 nM

CCCCCN(C[C@@H](O)[C@H](Cc1ccccc1)NC(=O)OCCN1CCNC1=O)S(=O)(=O)c1ccc2ncsc2c1
Ki (Protease): 0.217 nM
EC50 [1]: 237 nM
EC50 [2]: 274 nM
EC50 [3]: 130 nM
EC50 [4]: 53.9 nM
EC50 [5]: 99.7 nM
EC50 [6]: 83.8 nM

CCCCCN(C[C@@H](O)[C@H](Cc1ccccc1)NC(=O)OCCN1CCOC1=O)S(=O)(=O)c1ccc2ncsc2c1
Ki (Protease): 0.017 nM
EC50 [1]: 259 nM
EC50 [2]: 420 nM
EC50 [3]: 120 nM
EC50 [4]: 41.1 nM
EC50 [5]: 96.3 nM
EC50 [6]: 73 nM

CCCCCN(C[C@@H](O)[C@H](Cc1ccccc1)NC(=O)O[C@@H]1CCOC1=O)S(=O)(=O)c1ccc2ncsc2c1
Ki (Protease): 42.1 nM

CCCCCN(C[C@@H](O)[C@H](Cc1ccccc1)NC(=O)OC[C@@H]1CCC(=O)N1)S(=O)(=O)c1ccc2ncsc2c1
EC50 [1]: 130 nM
EC50 [2]: 174 nM
EC50 [3]: 96.5 nM
EC50 [4]: 44.8 nM
EC50 [5]: 82.7 nM
EC50 [6]: 58.9 nM

CC[C@H](C)CN(C[C@@H](O)[C@H](Cc1ccccc1)NC(=O)OCCNC(=O)C(F)(F)F)S(=O)(=O)c1ccc2ncsc2c1
Ki (Protease): 9.13 nM

CC[C@H](C)CN(C[C@@H](O)[C@H](Cc1ccccc1)NC(=O)OCCNC(=O)C(Cl)Cl)S(=O)(=O)c1ccc2ncsc2c1
EC50 [1]: 144 nM
EC50 [2]: 189 nM
EC50 [3]: 88 nM
EC50 [4]: 28.6 nM
EC50 [5]: 64.1 nM
EC50 [6]: 43 nM

CC[C@H](C)CN(C[C@@H](O)[C@H](Cc1ccccc1)NC(=O)OCCNC(=O)OC(C)(C)C)S(=O)(=O)c1ccc2ncsc2c1
EC50 [1]: 756 nM
EC50 [2]: 918 nM
EC50 [3]: 331 nM
EC50 [4]: 183 nM
EC50 [5]: 231 nM
EC50 [6]: 198 nM

CC[C@H](C)CN(C[C@@H](O)[C@H](Cc1ccccc1)NC(=O)OC[C@@H](C)C(=O)OC)S(=O)(=O)c1ccc2ncsc2c1
Ki (Protease): 1.39 nM

CC[C@H](C)CN(C[C@@H](O)[C@H](Cc1ccccc1)NC(=O)OCCN1CCNC1=O)S(=O)(=O)c1ccc2ncsc2c1
EC50 [1]: 50.4 nM
EC50 [2]: 88.1 nM
EC50 [3]: 49.3 nM
EC50 [4]: 21.6 nM
EC50 [5]: 31.4 nM
EC50 [6]: 34.8 nM

CC[C@H](C)CN(C[C@@H](O)[C@H](Cc1ccccc1)NC(=O)OCCN1CCOC1=O)S(=O)(=O)c1ccc2ncsc2c1
Ki (Protease): 0.005 nM
EC50 [1]: 32.2 nM
EC50 [2]: 73.6 nM
EC50 [3]: 36.2 nM
EC50 [4]: 12 nM
EC50 [5]: 21.2 nM
EC50 [6]: 33.3 nM

CC[C@H](C)CN(C[C@@H](O)[C@H](Cc1ccccc1)NC(=O)OC[C@@H]1CCC(=O)N1)S(=O)(=O)c1ccc2ncsc2c1
EC50 [1]: 21.1 nM
EC50 [2]: 35.6 nM
EC50 [3]: 13.2 nM
EC50 [4]: 16.4 nM
EC50 [5]: 25.1 nM
EC50 [6]: 15.5 nM

CCCCCN(C[C@@H](O)[C@H](Cc1ccccc1)NC(=O)O[C@H](C)CC(=O)OC)S(=O)(=O)c1ccc(OC)cc1
Ki (Protease): 17.2 nM

CCCCCN(C[C@@H](O)[C@H](Cc1ccccc1)NC(=O)OCCNC(=O)C(F)(F)F)S(=O)(=O)c1ccc(OC)cc1
Ki (Protease): 31.4 nM

CCCCCN(C[C@@H](O)[C@H](Cc1ccccc1)NC(=O)O[C@H](C)CCC(C)=O)S(=O)(=O)c1ccc(OC)cc1
Ki (Protease): 6.98 nM

CCCCCN(C[C@@H](O)[C@H](Cc1ccccc1)NC(=O)OCCNC(=O)OC(C)(C)C)S(=O)(=O)c1ccc(OC)cc1
Ki (Protease): 2.95 nM

CC[C@H](C)CN(C[C@@H](O)[C@H](Cc1ccccc1)NC(=O)OC(C)(C)C)S(=O)(=O)c1ccc2ncsc2c1
Ki (Protease): 0.243 nM

CC[C@H](C)CN(C[C@@H](O)[C@H](Cc1ccccc1)NC(=O)OCCNC(=O)C(F)(F)F)S(=O)(=O)c1ccc(OC)cc1
Ki (Protease): 11.9 nM

CC[C@H](C)CN(C[C@@H](O)[C@H](Cc1ccccc1)NC(=O)OCCNC(=O)C(Cl)Cl)S(=O)(=O)c1ccc(OC)cc1
EC50 [1]: 123 nM
EC50 [2]: 159 nM
EC50 [3]: 84.6 nM
EC50 [4]: 30.7 nM
EC50 [5]: 51.3 nM
EC50 [6]: 39.1 nM

CC[C@H](C)CN(C[C@@H](O)[C@H](Cc1ccccc1)NC(=O)O[C@H](C)CCC(C)=O)S(=O)(=O)c1ccc(OC)cc1
Ki (Protease): 0.426 nM

CC[C@H](C)CN(C[C@@H](O)[C@H](Cc1ccccc1)NC(=O)OCCNC(=O)OC(C)(C)C)S(=O)(=O)c1ccc(OC)cc1
Ki (Protease): 2.01 nM

CC[C@H](C)CN(C[C@@H](O)[C@H](Cc1ccccc1)NC(=O)OC[C@@H](C)C(=O)OC)S(=O)(=O)c1ccc(OC)cc1
EC50 [1]: 41.8 nM
EC50 [2]: 56 nM
EC50 [3]: 36.3 nM
EC50 [4]: 20.6 nM
EC50 [5]: 24.9 nM
EC50 [6]: 30.9 nM

CC[C@H](C)CN(C[C@@H](O)[C@H](Cc1ccccc1)NC(=O)OCCN1CCNC1=O)S(=O)(=O)c1ccc(OC)cc1
EC50 [1]: 113 nM
EC50 [2]: 132 nM
EC50 [3]: 135 nM
EC50 [4]: 57.3 nM
EC50 [5]: 95.4 nM
EC50 [6]: 84.4 nM

CC[C@H](C)CN(C[C@@H](O)[C@H](Cc1ccccc1)NC(=O)OCCN1CCOC1=O)S(=O)(=O)c1ccc(OC)cc1
EC50 [1]: 56.1 nM
EC50 [2]: 74.4 nM
EC50 [3]: 57.3 nM
EC50 [4]: 27.8 nM
EC50 [5]: 43.3 nM
EC50 [6]: 40.5 nM

CC[C@H](C)CN(C[C@@H](O)[C@H](Cc1ccccc1)NC(=O)O[C@@H]1CCOC1=O)S(=O)(=O)c1ccc(OC)cc1
Ki (Protease): 35.1 nM

CC[C@H](C)CN(C[C@@H](O)[C@H](Cc1ccccc1)NC(=O)OC[C@@H]1CCC(=O)N1)S(=O)(=O)c1ccc(OC)cc1
EC50 [1]: 37.1 nM
EC50 [2]: 72.2 nM
EC50 [3]: 44.1 nM
EC50 [4]: 38.5 nM
EC50 [5]: 64.5 nM
EC50 [6]: 43.9 nM
